What all share (format): functional
The test system of assay [1] is Mycobacterium tuberculosis. Briefly: Antitubercular activity against Mycobacterium tuberculosis H37Rv ATCC 27294 after 21 days by agar proportion method. The following applies: H37Rv ATCC 27294, 504 h. A digest of the protocol: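 Agar proportion method on Middlebrook 7H10 tubes against rifampicin/isoniazid-susceptible H37Rv. Inoculum: 4–7 day 7H9 broth culture at 37 °C, adjusted to McFarland no. 1, then diluted 10^-2 and 10^-4; 0.1 mL per tube. Incubated 21 days at 37 °C under 5–7% CO2. Colonies counted and compared with drug-free control. Two independent measurements.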

Another assay has as its system Jurkat. Briefly: Cytotoxicity against human Jurkat cells by MTT assay. On the technique in general: Tetrazolium assays rely on reduction of a dye to a coloured formazan, in cell work by metabolically active cells.
The nature of assay [2]: Cytotoxicity against human Kga1 cells by MTT assay.
The next assay concerns Raji. The assay is described as follows: Cytotoxicity against human Raji cells by MTT assay.
In a further assay the test system is HeLa. The assay is described as follows: Cytotoxicity against human HeLa cells by MTT assay.

≈ marks a conversion by molar mass, not a printed value.

For 13 compounds, MIC and IC30 results are on record in ChEMBL document CHEMBL1153008, “Synthesis and antitubercular activity of novel 4-substituted imidazolyl-2,6-dimethyl-N3,N5-bisaryl-1,4-dihydropyridine-3,5-dicarboxamides” (2009).

The MIC is the smallest concentration in the dilution series that meets the test's criterion for growth inhibition. Broadly, the IC30 is the point of the concentration-response curve where the effect stands at 30%.

Consider `NNC(=O)c1ccncc1` [ISONIAZID], for which the MIC in assay [1] was found to be 0.2 µg/mL (≈ 1.46 µM).

Turning to `CSc1ncc(C2C(C(=O)Nc3ccccc3Cl)=C(C)NC(C)=C2C(=O)Nc2ccccc2Cl)n1Nc1ccccc1`, the IC30 was 7.76 µg/mL (≈ 12.5 µM) in the assay on Jurkat, more than 100 µg/mL in assay [2], 43.6 µg/mL (≈ 70.5 µM) with Raji and more than 100 µg/mL in the assay on HeLa. In assay [1], the minimal inhibitory concentration (MIC) is more than 16 µg/mL.

Turning to `CSc1ncc(C2C(C(=O)Nc3ccccn3)=C(C)NC(C)=C2C(=O)Nc2ccccn2)n1Cc1ccccc1`, the concentration for an effect of 30% (IC30) in the assay on Jurkat was 43.6 µg/mL (≈ 79.1 µM); in assay [2] it was 19.1 µg/mL (≈ 34.5 µM); in the assay on Raji it was 60.2 µg/mL (≈ 109 µM); in the assay with HeLa, more than 100 µg/mL.

As for `CSc1ncc(C2C(C(=O)Nc3cccc(Cl)c3)=C(C)NC(C)=C2C(=O)Nc2cccc(Cl)c2)n1Cc1ccccc1`, the IC30 in the assay with Jurkat was 47.9 µg/mL (≈ 77.4 µM); in assay [2] it was 26.3 µg/mL (≈ 42.5 µM); with Raji, 69.2 µg/mL (≈ 112 µM); with HeLa, more than 100 µg/mL.

Compound `CSc1ncc(C2C(C(=O)Nc3cccnc3)=C(C)NC(C)=C2C(=O)Nc2cccnc2)n1Nc1ccccc1` gave a minimum inhibitory concentration (MIC) in assay [1] of more than 16 µg/mL.

As to `COc1cccc2c1C(=O)c1c(O)c3c(c(O)c1C2=O)C[C@@](O)(C(=O)CO)C[C@@H]3O[C@H]1C[C@H](N)[C@H](O)[C@H](C)O1` [DOXORUBICIN], the figures for the IC30 with Jurkat and with Raji were 2.13 µg/mL (≈ 3.92 µM) and 1.51 µg/mL (≈ 2.78 µM), respectively.

In the case of `CSc1ncc(C2C(C(=O)Nc3ccc(Cl)cc3)=C(C)NC(C)=C2C(=O)Nc2ccc(Cl)cc2)n1Nc1ccccc1`, the minimum inhibitory concentration (MIC) in assay [1] is more than 16 µg/mL.

Regarding `CSc1ncc(C2C(C(=O)Nc3ccc(Cl)cc3)=C(C)NC(C)=C2C(=O)Nc2ccc(Cl)cc2)n1Cc1ccccc1`, the IC30 with Jurkat was 12.3 µg/mL (≈ 19.9 µM); in assay [2], 58.9 µg/mL (≈ 95.2 µM); in the assay on Raji, 85.1 µg/mL (≈ 138 µM); in the assay on HeLa, more than 100 µg/mL.

With `CSc1ncc(C2C(C(=O)Nc3cccnc3)=C(C)NC(C)=C2C(=O)Nc2cccnc2)n1Cc1ccccc1`, the IC30 with Jurkat came to 37.1 µg/mL (≈ 67.3 µM); in assay [2] it was 27.5 µg/mL (≈ 49.9 µM); in the assay with Raji, 75.8 µg/mL (≈ 137 µM); in the assay on HeLa, 91.2 µg/mL (≈ 165 µM).

`CSc1ncc(C2C(C(=O)Nc3cccc(Cl)c3)=C(C)NC(C)=C2C(=O)Nc2cccc(Cl)c2)n1Nc1ccccc1`: the MIC in assay [1] was more than 16 µg/mL.

In turn, `CO[C@H]1/C=C/O[C@@]2(C)Oc3c(C)c(O)c4c(O)c(c(/C=N/N5CCN(C)CC5)c(O)c4c3C2=O)NC(=O)/C(C)=C\C=C\[C@H](C)[C@H](O)[C@@H](C)[C@@H](O)[C@@H](C)[C@H](OC(C)=O)[C@@H]1C` [RIFAMPIN] gave an MIC in assay [1] of 1 µg/mL (≈ 1.22 µM).

In the case of `CSc1ncc(C2C(C(=O)Nc3ccccn3)=C(C)NC(C)=C2C(=O)Nc2ccccn2)n1Nc1ccccc1`, the IC30 with Jurkat was 13.5 µg/mL (≈ 24.4 µM); in assay [2] it was more than 100 µg/mL; in the assay on Raji it was more than 100 µg/mL; in the assay on HeLa it was 67.6 µg/mL (≈ 122 µM). Also, the MIC in assay [1] was more than 16 µg/mL.

On to `CSc1ncc(C2C(C(=O)Nc3ccc(Br)cc3)=C(C)NC(C)=C2C(=O)Nc2ccc(Br)cc2)n1Nc1ccccc1`, for which, in assay [1], the MIC is more than 16 µg/mL.
